For one data set, the system named is West Nile virus. Put plainly: Antiviral activity against West nile virus NY99 infected in african green monkey Vero cells assessed as inhibition of virus induced cytopathic effect after 24 hrs by MTS assay. The note with it: NY-99, Vero. The data set is classed as functional, organism-based.
The test system of the next data set is MRC5. Put plainly: Cytotoxicity against human MRC5 cells by MTS assay. The data set is classed as cell-based. Put shortly: (§1)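 CC50 measured in the uninfected host cells used in each CPE assay. Compound cytotoxicity is read out by MTS dye reduction.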
For orientation: Formazan colour is commonly taken as a measure of viable cells.

For a further data set, the system named is Coxsackievirus A21. Put plainly: Antiviral activity against Coxsackievirus A21 infected in human MRC5 cells assessed as inhibition of virus induced cytopathic effect after 24 hrs by MTS assay. It is filed as functional, organism-based. The note with it: Enterovirus C, MRC5, 24 h. Put shortly: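 EC50 taken from a cytoprotection (CPE) assay. Protection of virus-infected host cells is read out by MTS dye reduction. The Coxsackie A assay uses MRC-5 cells with strain A7 or A21.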
A general note: Cytopathic effects are the visible damage that an infection or toxin causes in cultured cells.

Data set [1] deals with Vero. Put plainly: Cytotoxicity against african green monkey Vero cells by MTS assay. It is filed as cell-based. Conditions: chlorocebus sabaeus. Put shortly: as §1
The next data set has as its system Human respirovirus 3. Put plainly: Antiviral activity against Parainfluenza 3 C 243 infected in african green monkey Vero cells assessed as inhibition of virus induced cytopathic effect after 24 hrs by MTS assay. The data set is classed as functional, organism-based. The note with it: Human respirovirus 3, C 243, Vero.
A short description of data set [2]: (§2) Cytotoxicity against human HuH7 cells by MTS assay. The note with it: HuH7 cells. It is filed as cell-based, Huh-7.
In data set [3] the test system is Vero. Put plainly: Cytotoxicity against african green monkey Vero E6 cells by MTS assay. The data set is classed as cell-based. The note with it: chlorocebus sabaeus. Put shortly:
as §1

Data set [4] is described as follows: Antiviral activity against Coxsackievirus A7 infected in human MRC5 cells assessed as inhibition of virus induced cytopathic effect after 24 hrs by MTS assay. It is filed as functional, cell-based. The note with it: Enterovirus A, MRC5, 24 h. Put shortly:
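Cytoprotection (CPE) assay in MRC-5 cells infected with Coxsackie A strain A7 or A21. MTS dye reduction read out both protection from virus-induced CPE and compound cytotoxicity, giving EC50 and CC50.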

The test system of the next data set is MDCK. Put plainly: Cytotoxicity against dog MDCK cells by MTS assay. The data set is classed as cell-based, Canis lupus familiaris. Put shortly:
as §1

For another data set, the system named is Influenza A virus. Put plainly: Antiviral activity against Influenza A virus H3N2 infected in MDCK cells assessed as inhibition of virus induced cytopathic effect after 24 hrs by MTS assay. The data set is classed as functional, organism-based.
A further data set has as its system SARS-CoV. Put plainly: Antiviral activity against SARS coronavirus Toronto-2 infected in african green monkey Vero cells assessed as inhibition of virus induced cytopathic effect after 24 hrs by MTS assay. It is filed as functional, organism-based. Conditions: Severe acute respiratory syndrome-related coronavirus, Toronto-2, Vero.
The subject of another data set is dengue virus type 2. Put plainly: Antiviral activity against Dengue virus type 2 New Guinea C infected in african green monkey Vero E6 cells assessed as inhibition of virus induced cytopathic effect after 24 hrs by MTS assay. It is filed as functional, organism-based.
Data set [5] concerns Hepatitis C virus. Put plainly: Antiviral activity against Hepatitis C virus genotype 1b infected in human HuH7 cells assessed as inhibition of virus induced cytopathic effect after 24 hrs by MTS assay. It is filed as functional, organism-based, Hepacivirus hominis. Conditions: Huh-7, 24 h.
Data set [6] concerns Hepatitis C virus. Put plainly: Inhibition of Hepatitis C virus genotype 1b NS5B RNA-dependent RNA polymerase using [33P]ATP after 90 mins by phosphoimaging. Conditions: 1.5 h. Also noted: species or system Hepatitis C virus subtype 1b. Put shortly:
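Uses recombinant GT1b NS5B in 50 mM Tris–HCl pH 7.5 with 10 mM KCl, 1 mM DTT, 5 mM MgCl2, 0.2 unit/μL RNAsin and 0.01% BSA (final concentrations). 75 nM enzyme is pre-incubated with 4 ng/μL (50 nM) heteropolymer sshRNA template for 5 min at rt. Inhibitor is then added and incubated 5 min at RT.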

Data set [7] can be described thus: Selectivity ratio of CC50 for human HuH7 cells to EC50 for Hepatitis C virus genotype 1b. The note with it: read-out: Ratio CC50/EC50. It is filed as ADME, cell-based, Huh-7. Put shortly: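 Anti-HCV EC50 was measured in a subgenomic HCV replicon cell assay, and CC50 was measured in the host cells of the same assay. The selectivity index was calculated as CC50/EC50.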

In a further data set the test system is Huh-7. Described as §2. It is filed as cell-based. Conditions: huh-7.
The next data set deals with Yellow fever virus. Put plainly: Antiviral activity against Yellow fever virus 17D infected in human HeLa cells assessed as inhibition of virus induced cytopathic effect after 24 hrs by MTS assay. It is filed as functional, cell-based.
The next data set has as its system HeLa. Put plainly: Cytotoxicity against human HeLa cells by MTS assay. It is filed as cell-based. Put shortly: as §1

SMILES strings stand for the structures.

In general, EC50 refers to the midpoint of the concentration-response curve. In general, CC50 refers to the concentration giving 50% cytotoxicity. Consider `C[C@@]1(c2ccc3c(N)ncnn23)O[C@H](CO)[C@@H](O)[C@H]1O`, for which the EC50 with West Nile virus was more than 30 µM; in the data set with Coxsackievirus A21, more than 30 µM; in the data set with Human respirovirus 3, 5.23 µM; in data set [4], more than 30 µM; in the data set with Influenza A virus it was more than 30 µM; with SARS-CoV, more than 30 µM. In addition, in the data set on dengue virus type 2, the EC50 was more than 30 µM. Besides, the CC50 in the data set with MRC5 was more than 30 µM; in the data set on Vero [1], more than 30 µM; in data set [2], more than 45 µM; with Vero [3], more than 30 µM; in the data set with MDCK it was more than 30 µM.
`C=C[C@@]1(c2ccc3c(N)ncnn23)O[C@H](CO)[C@@H](O)[C@H]1O`: the concentration giving a half-maximal response (EC50) with West Nile virus was more than 30 µM; with Hepatitis C virus [5], more than 89 µM; in the data set on Coxsackievirus A21 it was more than 30 µM; in the data set with Human respirovirus 3, more than 30 µM; in [4] it was more than 30 µM; in the data set on Influenza A virus it was more than 30 µM. The EC50 in the data set with SARS-CoV is 14 µM; with dengue virus type 2, more than 30 µM. Further, the half-maximal cytotoxic concentration (CC50) is more than 30 µM with MRC5; more than 30 µM in the data set on Vero [1]; more than 89 µM in data set [2]; more than 30 µM with Vero [3]; more than 30 µM in the data set on MDCK.
For `C#C[C@@]1(c2ccc3c(N)ncnn23)O[C@H](CO)[C@@H](O)[C@H]1O`, the EC50 in the data set on West Nile virus was more than 30 µM; in the data set on Hepatitis C virus [5] it was more than 89 µM; in the data set on Coxsackievirus A21, more than 30 µM; in the data set with Human respirovirus 3 it was more than 30 µM; in data set [4] it was more than 30 µM; in the data set with Influenza A virus, more than 30 µM. In addition, the EC50 in the data set with SARS-CoV and in the data set with dengue virus type 2 was more than 30 µM each time. For the same molecule, the cytotoxic concentration (CC50) in the data set on MRC5 is more than 30 µM; with Vero [1] it was more than 30 µM; in data set [2] it was more than 89 µM; with Vero [3] it was more than 30 µM; in the data set on MDCK, more than 30 µM.
One may read the IC50 as the concentration that gives 50% inhibition. `C[C@@]1(c2ccc3c(N)ncnn23)O[C@H](COP(=O)(O)OP(=O)(O)OP(=O)(O)O)[C@@H](O)[C@H]1O`: in the data set with Hepatitis C virus [6], the midpoint of inhibition, the IC50, lay at 20 µM.
The same measure, in the same setting: next, `C=C[C@@]1(c2ccc3c(N)ncnn23)O[C@H](COP(=O)(O)OP(=O)(O)OP(=O)(O)O)[C@@H](O)[C@H]1O`: 178 µM; `C#C[C@@]1(c2ccc3c(N)ncnn23)O[C@H](COP(=O)(O)OP(=O)(O)OP(=O)(O)O)[C@@H](O)[C@H]1O`: 232 µM.
In the case of `CC(C)(C)C(=O)SCCOP(=O)(OCCSC(=O)C(C)(C)C)OC[C@H]1O[C@@](C#N)(c2ccc3c(N)ncnn23)[C@H](O)[C@@H]1O`, the selectivity ratio in [7] amounted to 40. Also, the EC50 with Hepatitis C virus [5] was 0.085 µM. This molecule yielded a CC50 in the data set with Huh-7 of 3.2 µM.
As for `CC(C)(C)C(=O)SCCOP(=O)(OCCSC(=O)C(C)(C)C)OC[C@H]1O[C@@](C)(c2ccc3c(N)ncnn23)[C@H](O)[C@@H]1O`, the selectivity ratio in data set [7] is less than 10. Also, the EC50 with Hepatitis C virus [5] is 0.078 µM. Moreover, in the data set with Huh-7, the midpoint of cytotoxicity, the CC50, lay at 0.73 µM.
In the same order, the values of `C=C[C@@]1(c2ccc3c(N)ncnn23)O[C@H](COP(=O)(OCCSC(=O)C(C)(C)C)OCCSC(=O)C(C)(C)C)[C@@H](O)[C@H]1O` are less than 10, 3.43 µM and 12 µM.
In the same order, the values of `C#C[C@@]1(c2ccc3c(N)ncnn23)O[C@H](COP(=O)(OCCSC(=O)C(C)(C)C)OCCSC(=O)C(C)(C)C)[C@@H](O)[C@H]1O` are less than 10, 6.01 µM and 26 µM.
As to `N#C[C@@]1(c2ccc3c(N)ncnn23)O[C@H](CO)[C@@H](O)[C@H]1O` [GS-441524], the EC50 is more than 30 µM with West Nile virus; 11 µM in the data set on Yellow fever virus; more than 30 µM in the data set on Coxsackievirus A21; 1.71 µM with Human respirovirus 3; more than 30 µM in data set [4]; 27.9 µM in the data set on Influenza A virus. Moreover, the results for the EC50 in the data set on SARS-CoV and in the data set with dengue virus type 2 were 2.24 µM and 9.46 µM, respectively. For the same molecule, the CC50 was more than 30 µM in the data set with MRC5; more than 30 µM with HeLa; more than 30 µM with Vero [1]; more than 89 µM in data set [2]; more than 30 µM in the data set on Vero [3]; more than 30 µM in the data set on MDCK.
On to `N#C[C@@]1(c2ccc3c(N)ncnn23)O[C@H](COP(=O)(O)OP(=O)(O)OP(=O)(O)O)[C@@H](O)[C@H]1O` [RDV-TP], for which, in the data set on Hepatitis C virus [6], the IC50 came out at 5.6 µM.
